Key:
Human alphaherpesvirus 1 [1] = test: Protective index was measured on herpes simplex virus type 1(HSV-1) infected mice, at dose of 200 mg/kg/day; ip; assay type: functional; settings: route intraperitoneal
How it was run: (§1)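 Mice inoculated ip with 5.6 × 10^4 pfu HSV-1. Compound given ip in saline at the stated (mg/kg)/day at -40, -28, -20, -3 and +3 h relative to infection. Protection index = (control mortality − treated mortality)/control mortality; >0.25 counted as active.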

L929 [2] = test: Serum interferon response from a single ip administration of 800 mg/kg employing a plaque-reduction assay.(VSV on L929 cells); assay type: functional, Mus musculus; settings: route intraperitoneal
How it was run: (§2)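 Serum interferon measured after one ip dose of 800 mg/kg, titrated by VSV plaque reduction on L929 cells. Peak titre within 24 h scored: +++ ≥2000, ++ ≈500-1000, + ≈50-500, ± ≈10-50 units/mL.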

Mus musculus [3] = test: Tested for in vivo antiviral activity against semliki forest virus in mice after intraperitoneal administration; assay type: functional; settings: ip
How it was run: (§3)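 Mice got a single compound dose by the stated route 18 h before a lethal ip Semliki Forest virus challenge, 24 mice per group. ED50 is the minimum dose protecting 50% of mice, calculated by probit analysis of variance, in mg/kg.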

Mus musculus [4] = test: Tested for in vivo antiviral activity against semliki forest virus in mice after peroral administration; assay type: functional; settings: po; how it was run: as §3
Mus musculus [5] = test: Tested for in vivo antiviral activity against semliki forest virus in mice after subcutaneous administration; assay type: functional; settings: sc; how it was run: as §3
Human alphaherpesvirus 1 [6] = test: Protective index was measured on herpes simplex virus type 1(HSV-1) infected mice, at a dose of 200 mg/kg/day; ip; assay type: functional; settings: route intraperitoneal; how it was run: as §1
L929 [7] = test: Serum interferon response from a single ip administration of 800 mg/kg employing a plaque-reduction assay.(VSV on L929 cells); range 500-1000; assay type: functional, Mus musculus; settings: route intraperitoneal; how it was run: as §2
Human alphaherpesvirus 1 [8] = test: Protective index was measured on herpes simplex virus type 1(HSV-1) infected mice, at a dose of 100 mg/kg/day; ip; assay type: functional; settings: route intraperitoneal
Human alphaherpesvirus 1 [9] = test: Protective index was measured on herpes simplex virus type 1(HSV-1) infected mice. at dose of 100 mg/kg/day; ip; assay type: functional; settings: route intraperitoneal
L929 [10] = test: Serum interferon response from a single ip administration of 800 mg/kg employing a plaque-reduction assay.(VSV on L929 cells); range 50-500; assay type: functional, Mus musculus; settings: route intraperitoneal; how it was run: as §2
Human alphaherpesvirus 1 [11] = test: Protective index was measured on herpes simplex virus type 1(HSV-1) infected mice, at dose of 100 mg/kg/day; ip; assay type: functional; settings: route intraperitoneal
Human alphaherpesvirus 1 [12] = test: Protective index was measured on herpes simplex virus type 1(HSV-1) infected mice. at a dose of 200 mg/kg/day, ip; assay type: functional; settings: route intraperitoneal; how it was run: as §1
Human alphaherpesvirus 1 [13] = test: Protective index was measured on herpes simplex virus type 1(HSV-1) infected mice at 150 mg/kg/day; assay type: functional; how it was run: as §1

| SMILES | Interferon response (L929 [2]) | ED50 (Mus musculus [3]) | ED50 (Mus musculus [4]) | ED50 (Mus musculus [5]) | further results |
| --- | --- | --- | --- | --- | --- |
| Nc1nc(O)c(Cl)c(-c2ccccc2)n1 | >=2000 ml | 100 mg/kg | 90 mg/kg | 105 mg/kg | Protection index (Human alphaherpesvirus 1 [1]): 0.62 |
| CCc1c(O)nc(N)nc1-c1ccccc1 | – | 45 mg/kg | 280 mg/kg | > 400 mg/kg | Protection index (Human alphaherpesvirus 1 [6]): 0.57; Interferon response (L929 [7]): 1000 mL |
| CCCc1c(O)nc(N)nc1-c1ccccc1 | – | > 400 mg/kg | – | – | Protection index (Human alphaherpesvirus 1 [8]): 0.13 |
| Nc1nc(O)c(I)c(-c2ccccc2)n1 | – | 50 mg/kg | > 400 mg/kg | 25 mg/kg | Protection index (Human alphaherpesvirus 1 [9]): 0.86; Interferon response (L929 [10]): 500 mL |
| CCOCCc1c(O)nc(N)nc1-c1ccccc1 | – | > 800 mg/kg | > 400 mg/kg | > 400 mg/kg | Protection index (Human alphaherpesvirus 1 [8]): 0.15 |
| Cc1c(O)nc(N)nc1-c1ccccc1 | >=2000 ml | 185 mg/kg | – | – | Protection index (Human alphaherpesvirus 1 [11]): 0.35 |
| Cc1nc(N)nc(O)c1I | – | 200 mg/kg | – | – | Protection index (Human alphaherpesvirus 1 [12]): 0.16; Interferon response (L929 [7]): 1000 mL |
| C=CCc1c(O)nc(N)nc1-c1ccccc1 | – | 95 mg/kg | > 400 mg/kg | > 400 mg/kg | Protection index (Human alphaherpesvirus 1 [6]): 0.43; Interferon response (L929 [10]): 50 mL |
| C#CCc1c(O)nc(N)nc1-c1ccccc1 | – | 130 mg/kg | > 400 mg/kg | – | – |
| Cc1nc(N)nc(O)c1Br | 1000 mL | 250 mg/kg | – | – | Protection index (Human alphaherpesvirus 1 [13]): 0.4 |
| Nc1nc(=O)c(Br)c(-c2ccccc2)[nH]1 [BROPIRIMINE] | >=2000 ml | 100 mg/kg | 100 mg/kg | 50 mg/kg | – |

Source: ChEMBL document CHEMBL1121397, “5-substituted 2-amino-6-phenyl-4(3H)-pyrimidinones. Antiviral- and interferon-inducing agents” (1980)
